Mdm2-MdmX inh: inhibitors of human Mdm2-MdmX association, primary screen, cell-based, luminescence, split luciferase, SaOS-2, uHTS; inhibition, % at 8 µM; 3% of 330,000 active; SaOS-2 split-luciferase Mdm2/MdmX complementation; Protein Mdm4 (Homo sapiens) + E3 ubiquitin-protein ligase Mdm2 (Homo sapiens), …;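 active = inhibition of at least 50% at 8 µM in the primary screen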
Target sequence (O15151 whole entry, looked up): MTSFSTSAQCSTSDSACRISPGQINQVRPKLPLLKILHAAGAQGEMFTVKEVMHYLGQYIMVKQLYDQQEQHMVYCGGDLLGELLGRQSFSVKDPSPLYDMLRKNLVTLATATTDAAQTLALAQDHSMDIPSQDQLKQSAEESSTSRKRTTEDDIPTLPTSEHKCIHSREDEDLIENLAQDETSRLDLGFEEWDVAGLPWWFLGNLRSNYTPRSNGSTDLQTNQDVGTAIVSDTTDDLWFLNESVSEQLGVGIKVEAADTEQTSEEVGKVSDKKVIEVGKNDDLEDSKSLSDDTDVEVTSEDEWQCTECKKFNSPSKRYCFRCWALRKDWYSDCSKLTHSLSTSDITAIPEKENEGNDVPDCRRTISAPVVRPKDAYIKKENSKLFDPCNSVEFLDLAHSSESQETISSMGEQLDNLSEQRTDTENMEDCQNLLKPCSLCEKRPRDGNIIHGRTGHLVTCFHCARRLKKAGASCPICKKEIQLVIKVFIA
Target sequence (Q00987 whole entry, looked up): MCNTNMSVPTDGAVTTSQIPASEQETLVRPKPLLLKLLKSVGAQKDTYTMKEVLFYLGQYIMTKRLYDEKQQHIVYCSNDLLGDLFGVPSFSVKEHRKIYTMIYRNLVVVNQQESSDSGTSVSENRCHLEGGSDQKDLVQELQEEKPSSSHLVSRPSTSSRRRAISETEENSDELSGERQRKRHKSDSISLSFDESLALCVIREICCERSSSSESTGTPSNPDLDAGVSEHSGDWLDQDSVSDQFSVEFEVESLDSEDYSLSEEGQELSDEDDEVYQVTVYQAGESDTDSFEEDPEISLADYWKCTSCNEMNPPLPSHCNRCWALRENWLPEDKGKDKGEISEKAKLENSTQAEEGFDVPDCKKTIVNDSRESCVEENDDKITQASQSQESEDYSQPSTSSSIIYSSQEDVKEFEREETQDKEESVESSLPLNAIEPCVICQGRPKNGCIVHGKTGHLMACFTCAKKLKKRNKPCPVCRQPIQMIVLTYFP
ABHD5 PLIN5 PPI: ABHD5-PLIN5 interaction inhibitors, primary screen, cell lysate, split luciferase complementation, luminescence | Perilipin-5 (Homo sapiens) + 1-acylglycerol-3-phosphate O-acyltransferase ABHD5 (Homo … | Split G. princeps luciferase complementation, 4 h | inhibition, % at 4 µM | 0.78% of 360,000 active | AID 602281, 2012;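 active = inhibition above the mean inhibition across every tested compound plus 3 SD, cut at about 22% in these data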
CHOP UPR activ: activators of apoptotic CHOP UPR arm, primary screen, cell-based, CHO-CHOP luciferase reporter, luminescence, uHTS; UPR activation; percent of tunicamycin response over DMSO baseline; activation, % at 10 µM; 0.34% of 330,000 active;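 active = at 10 µM dose, activation of 40% or more, normalized to positive control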
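Test system: CHO-CHOP cells, stable luciferase reporter of PERK-eIF2a-CHOP signalling | Quantity: 500 CHO-CHOP cells per well | Buffer or medium: F12 plus 10% serum | Compound dosing: 10 µM single point, 0.5% DMSO | Schedule: 6 h compound treatment, 37 °C | Signal: Luciferase luminescence | Control set: Tunicamycin high control, DMSO low control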
Granule exo inh: LAMP-1 surface exposure blockers, TALL-104 cells – cell-based, flow cytometry, MLPCN library, primary screen; TALL-104 LAMP-1 surface exposure; cells stimulated with thapsigargin and PMA; inhibition, % at 10 µM; 0.66% of 360,000 active;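 active = inhibition above about 55%, limit read from the data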
XBP1 UPR activ: activators of adaptive XBP1 UPR arm, primary screen, cell-based, CHO-XBP1 luciferase reporter, luminescence, uHTS; AID 463104, 2010; activation, % at 20 µM; IRE1-XBP1 UPR activation; percent of tunicamycin response, DMSO as zero; 0.33% of 330,000 active;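 active = versus positive control, 20 µM dose yields 30% or more activation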
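Material: CHO-XBP1 cells stably carrying IRE1-XBP1-driven luciferase reporter / Amount: 1000 cells per well / Compound: 20 µM, 1% DMSO / Times: 6 h treatment, 37 °C / Detection: luciferase luminescence / Measure: % activation of reporter signal versus tunicamycin and DMSO controls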
Mdm2 MdmX conf: Mdm2-MdmX complex disruptors, retested hits, confirmation, luminescence, single concentration; shares compounds with Mdm2-MdmX inh; Mdm2-MdmX binding, luminescent assay; inhibition, % at 8 µM; 55% of 10,000 active; in the data active = inhibition above about 40%
FLuc counter: full-length luciferase signal inhibition, confirmation, counter-screen for Mdm2/MdmX interaction inhibitor project, cell-based, single concentration, SaOS-2. shares compounds with Mdm2-MdmX inh. AID 504607, 2011. inhibition, % at 8 µM. SaOS-2 full-length luciferase counterscreen, luminescence. 77% of 6,200 active;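 active = mean inhibition at 8 µM reaching about 37%, which flags the compound as non-specific, limit read from the data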;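 note: p53-null SaOS-2 cells with luciferase driven by a doxycycline-inducible promoter; compound on cells about two nights before reading with doxycycline added after day one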
Hits are given with their value; – = inactive; ? = inconclusive; · = not tested or not shown. In the library only some 4% were active in any assay of this set; here they are far more common.

SMILES | Mdm2-MdmX inh | ABHD5 PLIN5 PPI | CHOP UPR activ | Granule exo inh | XBP1 UPR activ | Mdm2 MdmX conf | FLuc counter
O=S(=O)(NC1CC1)c1cccc(S(=O)(=O)N2CCCC2)c1 | – | – | – | – | – | · | ·
CC(C)CN(C(=O)Cn1nnc(-c2ccc(F)cc2)n1)C1CCS(=O)(=O)C1 (configuration not stated) | – | – | – | – | – | · | ·
S=C(NCCN(C1CCCCC1)C1CCCC1)Nc1cccc(Cl)c1 | 62 | – | – | – | – | – | 63
C[C@]12c3[nH]c4cc(-c5ccco5)ccc4c3CCN1C(=O)[C@@H](CC(=O)NCC13CC4CC(CC(C4)C1)C3)C[C@@H]2C(=O)N1CCOCC1 | 85 | – | – | – | – | – | ·
Cc1ccc(C(=O)N/N=C/c2c(O)ccc3ccccc23)cn1 | 74.8 | – | – | ? | – | 81.5 | –
COc1cc([C@@H]2CC=C(C(=O)O)[C@H](c3ccccc3F)N2S(=O)(=O)c2ccc(C)cc2)cc(OC)c1OC | – | – | – | – | – | · | ·
CCN(CC)CCn1nc2c3c(cccc3c1=O)-c1ccccc1-2 | 82.8 | – | – | – | – | 82.6 | –
O=C(NCc1ccccc1)C1=C[C@@H](c2csc3ccccc23)C[C@@H](OCc2ccc(CO)cc2)O1 | 72 | – | – | – | – | – | ·
CC1=C(C(=O)OCc2ccccc2)C(c2ccc(Cl)cc2Cl)NC(=O)N1CCCCCC(=O)O (configuration not stated) | – | · | – | · | – | · | ·
CCCN(CCC)C(=S)NC(=O)c1ccc(-c2ccccc2)cc1 | 55 | – | – | – | – | – | ·
CCOc1cccc2sc(N(CCCN(C)C)C(=O)c3ccc(C(=O)c4ccccc4)cc3)nc12 | 51 | – | – | – | – | – | ·
CCOC(=O)CC(NS(=O)(=O)c1ccc(OC)c(OC)c1)c1cccc([N+](=O)[O-])c1 (configuration not stated) | – | – | – | – | – | · | ·
COc1ccc(OC)c(C2C(C(=O)c3ccccc3)=C(C)Nc3nc4ccccc4n32)c1 (configuration not stated) | 98 | – | – | – | – | 76 | 80
CCc1ccc(S(=O)(=O)Nc2cccc(-c3ccc4nnc(C)n4n3)c2)s1 | 55 | – | – | – | – | 53 | 85
O=c1[nH]c(CCl)nc2cc(-c3ccc(F)cc3)sc12 | 94 | – | – | – | – | – | ·
Cc1nonc1NC(=O)CSc1nc(C23CC4CC(CC(C4)C2)C3)nc2ccccc12 | 52 | – | – | – | – | – | ·
C=C(C)COc1ccc(-c2[nH]ncc2-c2ccc(Br)cc2)c(O)c1 | 59.7 | – | – | – | – | 61.9 | 44.4
O=C(c1ccc(CS(=O)(=O)c2ccc(Br)cc2)o1)N1CCN(c2ccccn2)CC1 | – | – | – | – | – | · | ·
NS(=O)(=O)c1ccc(N2N=C(c3ccc(Br)cc3)CC2c2ccc(F)cc2)cc1 (configuration not stated) | 72.3 | – | – | – | – | – | 75.2
CCOc1ccc(C2NC(=O)Cc3cc(OC)c(OC)cc32)cc1 (configuration not stated) | – | – | – | – | – | · | ·
Cc1[nH]c2ccccc2c1/C=C/c1nc2ccccc2c(=O)n1-c1cccc([N+](=O)[O-])c1 | 70 | – | – | – | – | – | ·
CCOc1ccc(CC(=O)Nc2nccs2)cc1 | – | – | – | – | – | · | ·
CCN(CC)S(=O)(=O)c1ccc(N2CCCC2)c(NS(=O)(=O)c2ccc([N+](=O)[O-])cc2)c1 | – | – | – | – | – | · | ·
Cn1nnnc1N=N/C(=N/Nc1ccccc1)c1ccccc1 | 86 | – | – | – | – | 85 | 49
N#Cc1c2ccc([N+](=O)[O-])cc2[n+]([O-])n1-c1ccccc1 | 77 | – | – | – | – | – | ·
